These results are taken from ChEMBL document CHEMBL1759959, “Synthesis and antitumor activity of 10-arylcamptothecin derivatives” (Bioorg Med Chem Lett, 2011).

Data set [1] concerns A549. The data set is described as follows: Cytotoxicity against human A549 cells after 3 days. Format: functional, cell-based. The method, boiled down:
(§1)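 HL60 (leukaemia), A549 (lung) and BEL-7402 (liver) human tumour cells exposed to compounds for 3 days; viability read by MTT assay and SRB assay; IC50 (half-maximal inhibitory concentration) reported.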

The next data set deals with Bel-7402. The data set is described as follows: Cytotoxicity against human Bel7402 cells after 3 days. Format: functional, cell-based. The gist of the method:
as §1

The test system of another data set is HL-60. The data set is described as follows: Cytotoxicity against human HL60 cells after 3 days. Format: functional, cell-based. The method, boiled down: as §1
The test system of data set [2] is A549. Put plainly: Cell cycle arrest in human A549 cells assessed as accumulation at G0/G1 phase at 25 nM after 24 hrs by flow cytometry (reference value: 62.14%). For orientation: In flow cytometry, cells or beads pass a laser one at a time.
Data set [3] can be described thus: Chemical stability of the compound in phosphate saline buffer at pH 7.4 at 50 umol/L by HPLC analysis in presence of HAS. As to conditions: pH 7.4, 50 µM. Format: physicochemical. The method, boiled down: (§2)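 Lactone stability followed by HPLC with fluorescence detection; drug at 50 μmol/L incubated at pH 7.4, 37 °C in PBS, PBS with human serum albumin, or human blood; each point mean of three determinations, uncertainty 10% or less.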

Data set [4] deals with A549. Put plainly: Cell cycle arrest in human A549 cells assessed as accumulation at G0/G1 phase at 12.5 uM after 24 hrs by flow cytometry (reference value: 62.14%). Format: functional.
The subject of data set [5] is A549. Put plainly: Cell cycle arrest in human A549 cells assessed as accumulation at S phase at 12.5 uM after 24 hrs by flow cytometry (reference value: 27.52%). The format is functional.
The test system of data set [6] is A549. Put plainly: Cell cycle arrest in human A549 cells assessed as accumulation at G2/M phase at 12.5 uM after 24 hrs by flow cytometry (reference value: 10.34%). Format: functional.
The test system of data set [7] is A549. The data set is described as follows: Cell cycle arrest in human A549 cells assessed as accumulation at S phase at 25 nM after 24 hrs by flow cytometry (reference value: 27.52%).
The subject of data set [8] is A549. Put plainly: Cell cycle arrest in human A549 cells assessed as accumulation at G2/M phase at 25 nM after 24 hrs by flow cytometry (reference value: 10.34%).
Data set [9] concerns A549. Put plainly: Cell cycle arrest in human A549 cells assessed as accumulation at G2/M phase at 50 uM after 24 hrs by flow cytometry (reference value: 10.34%). The format is functional.
Data set [10] deals with A549. Put plainly: Cell cycle arrest in human A549 cells assessed as accumulation at G0/G1 phase at 50 uM after 24 hrs by flow cytometry (reference value: 62.14%). The format is functional.
A short description of data set [11]: Chemical stability of the compound in phosphate saline buffer at pH 7.4 at 50 umol/L by HPLC analysis. Format: physicochemical. As to conditions: pH 7.4, 50 µM. The method, boiled down: as §2
In data set [12] the test system is A549. Put plainly: Cell cycle arrest in human A549 cells assessed as accumulation at S phase at 50 uM after 24 hrs by flow cytometry (reference value: 27.52%). Format: functional.
Data set [13] can be described thus: Chemical stability of the compound in phosphate saline buffer at pH 7.4 at 50 umol/L by HPLC analysis in presence of human blood. Format: physicochemical. The following applies: pH 7.4, 50 µM. The gist of the method: as §2
Data set [14] concerns the target T1, DNA topoisomerase 1 (Homo sapiens) (UniProt P11387).
T1 sequence (whole entry): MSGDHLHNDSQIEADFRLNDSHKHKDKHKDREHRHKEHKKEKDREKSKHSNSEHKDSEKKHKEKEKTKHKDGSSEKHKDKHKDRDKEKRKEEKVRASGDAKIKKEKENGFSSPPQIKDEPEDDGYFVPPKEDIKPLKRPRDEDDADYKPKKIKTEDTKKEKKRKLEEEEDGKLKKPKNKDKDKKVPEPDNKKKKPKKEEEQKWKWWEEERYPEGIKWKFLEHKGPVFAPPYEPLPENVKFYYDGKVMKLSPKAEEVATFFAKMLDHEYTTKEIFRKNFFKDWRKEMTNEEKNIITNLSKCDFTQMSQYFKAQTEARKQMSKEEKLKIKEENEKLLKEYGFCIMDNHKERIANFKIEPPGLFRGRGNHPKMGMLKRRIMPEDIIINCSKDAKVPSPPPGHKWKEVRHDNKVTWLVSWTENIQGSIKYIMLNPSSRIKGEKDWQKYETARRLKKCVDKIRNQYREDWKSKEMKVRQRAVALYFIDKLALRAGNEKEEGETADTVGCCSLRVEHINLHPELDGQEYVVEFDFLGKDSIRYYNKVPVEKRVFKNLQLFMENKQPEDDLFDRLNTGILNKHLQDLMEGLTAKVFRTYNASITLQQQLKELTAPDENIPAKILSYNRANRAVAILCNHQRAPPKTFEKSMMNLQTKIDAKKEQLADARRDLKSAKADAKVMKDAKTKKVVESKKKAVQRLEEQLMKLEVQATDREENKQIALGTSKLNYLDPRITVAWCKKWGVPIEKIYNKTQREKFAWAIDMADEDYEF
Put plainly: Inhibition of topoisomerase 1-mediated relaxation of supercoiled pBR322 DNA at 6.25 to 100 uM after 30 mins by […]. The method, boiled down:
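Supercoiled pBR322 DNA incubated with topoisomerase I (1 unit) with or without drug, 37 °C, 30 min; stopped with 10% SDS; products resolved on 1% agarose gel, supercoiled versus relaxed bands scored; camptothecin as reference.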

Each structure is given as a SMILES string. The source made the active and inactive calls. No cut-off for these calls is given here.

Usually IC50 stands for the concentration at which inhibition is half-maximal. The low end stands for higher potency, the high end for lower potency. Turning to `CC[C@@]1(O)C(=O)OCc2c1cc1n(c2=O)Cc2cc3cc(-c4ccncc4)ccc3nc2-1` [listing 1 of 2 here], the half-inhibitory concentration (IC50) in the data set with A549 [1] (Homo sapiens, A549, 72 h) came to 67 nM; in the data set on Bel-7402 (Homo sapiens, Bel-7402, 72 h), 420 nM; with HL-60 (hl-60), 9 nM. For the same molecule, the Activity is listed as 44.85% in the data set on A549 [2]; 59.61% in the data set on A549 [4]; 18.18% in the data set on A549 [5]; 22.22% in the data set with A549 [6]; 16.74% with A549 [7]; 38.41% in the data set on A549 [8]. Also, the Activity in the data set with A549 [9] is listed as 63.43%; in the data set on A549 [10], 22.33%; in the data set with A549 [12], 14.24%. Also, the Stability entry in data set [3], in data set [11] and in data set [13] was “Stable” each time.
Take `CC[C@@]1(O)C(=O)OCc2c1cc1n(c2=O)Cc2cc3cc(-c4ccc(N(C)C)cc4)ccc3nc2-1`: the IC50 in the data set with A549 [1] (Homo sapiens, A549, 72 h) was 2680 nM; in the data set on Bel-7402 (Homo sapiens, Bel-7402, 72 h), 36500 nM; in the data set on HL-60 (Homo sapiens, HL-60, 72 h) it was 2880 nM.
For the molecule `CC[C@@]1(O)C(=O)OCc2c1cc1n(c2=O)Cc2cc3cc(-c4ccc(C(=O)OC)cc4)ccc3nc2-1`, the half-maximal inhibitory concentration (IC50) amounted to 510 nM in the data set with A549 [1] (Homo sapiens, A549, 72 h); 650 nM with Bel-7402 (Homo sapiens, Bel-7402, 72 h); 280 nM with HL-60 (Homo sapiens, HL-60, 72 h).
For `CC[C@@]1(O)C(=O)OCc2c1cc1n(c2=O)Cc2cc3cc(-c4cccnc4)ccc3nc2-1` the same measures were 68 nM, 380 nM and 32 nM.
Taken in the same sequence, the figures for `CC[C@@]1(O)C(=O)OCc2c1cc1n(c2=O)Cc2cc3cc(-c4ccccc4N(C)C)ccc3nc2-1` were 230 nM, 1530 nM and 160 nM.
Taken in the same sequence, the figures for `CC[C@@]1(O)C(=O)OCc2c1cc1n(c2=O)Cc2cc3cc(-c4cccc(Cl)c4)ccc3nc2-1` were 67 nM, 930 nM and 100 nM.
On to `CC[C@@]1(O)C(=O)OCc2c1cc1n(c2=O)Cc2cc3cc(-c4cccc(C(=O)OC)c4)ccc3nc2-1`, for which the IC50 is 23 nM in the data set on A549 [1] (Homo sapiens, A549, 72 h); 5120 nM in the data set on Bel-7402 (Homo sapiens, Bel-7402, 72 h); 49 nM in the data set on HL-60 (Homo sapiens, HL-60, 72 h).
For `CC[C@@]1(O)C(=O)OCc2c1cc1n(c2=O)Cc2cc3cc(-c4cccc(N(C)C)c4)ccc3nc2-1` the same measures were 40 nM, 180 nM and 13 nM.
Taken in the same sequence, the figures for `CC[C@@]1(O)C(=O)OCc2c1cc1n(c2=O)Cc2cc3cc(-c4ccc(Cl)cc4)ccc3nc2-1` were 320 nM, 3120 nM and 300 nM.
For `CC[C@@]1(O)C(=O)OCc2c1cc1n(c2=O)Cc2cc3cc(-c4cccs4)ccc3nc2-1` the same measures were 10 nM, 80 nM and 48 nM.
As to `CC[C@@]1(O)C(=O)OCc2c1cc1n(c2=O)Cc2cc3cc(-c4cnc5ccccc5c4)ccc3nc2-1`, the IC50 in the data set on A549 [1] (Homo sapiens, A549, 72 h) worked out at 5950 nM; in the data set on Bel-7402 (Homo sapiens, Bel-7402, 72 h), 6590 nM; in the data set on HL-60 (Homo sapiens, HL-60, 72 h), 1440 nM.
As to `CC[C@@]1(O)C(=O)OCc2c1cc1n(c2=O)Cc2cc3cc(-c4ccc(OC)cc4)ccc3nc2-1`, the IC50 with A549 [1] (Homo sapiens, A549, 72 h) worked out at 500 nM; in the data set with Bel-7402 (Homo sapiens, Bel-7402, 72 h), 5890 nM; in the data set with HL-60 (Homo sapiens, HL-60, 72 h), 780 nM.
Taken in the same sequence, the figures for `CC[C@@]1(O)C(=O)OCc2c1cc1n(c2=O)Cc2cc3cc(-c4ccsc4)ccc3nc2-1` were 12 nM, 230 nM and 37 nM.
Take `CC[C@@]1(O)C(=O)OCc2c1cc1n(c2=O)Cc2cc3cc(-c4ccncc4)ccc3nc2-1` [listing 2 of 2 here]: the inhibition result in data set [14] is “Active”.
On to `CC[C@@]1(O)C(=O)OCc2c1cc1n(c2=O)Cc2cc3cc(-c4ccc(C(=O)O)cc4)ccc3nc2-1`, for which the IC50 in the data set with A549 [1] (Homo sapiens, A549, 72 h) came to 11600 nM; in the data set on Bel-7402 (Homo sapiens, Bel-7402, 72 h), 13800 nM; in the data set with HL-60 (Homo sapiens, HL-60, 72 h), 1450 nM.
For `CC[C@@]1(O)C(=O)OCc2c1cc1n(c2=O)Cc2cc3cc(-c4ccccc4Cl)ccc3nc2-1` the same measures were 1120 nM, 2460 nM and 590 nM.
As to `CC[C@@]1(O)C(=O)OCc2c1cc1n(c2=O)Cc2cc3cc(-c4ccncc4)ccc3nc2-1.Cl`, the IC50 in the data set with A549 [1] (a549) worked out at 62 nM; with Bel-7402 (bel-7402), 460 nM; in the data set with HL-60 (hl-60), 21 nM. For the same molecule, the Activity in the data set with A549 [2] stood at 31.29%; with A549 [4] it was 56.19%; in the data set on A549 [5], 15.74%; with A549 [6], 28.07%; in the data set with A549 [7] it was 22%; in the data set with A549 [8], 46.71%. Moreover, the Activity in the data set with A549 [9] amounted to 80.09%; in the data set on A549 [10], 19.91%; in the data set with A549 [12], 0%.
As to `CC[C@@]1(O)C(=O)OCc2c1cc1n(c2=O)Cc2cc3c(CN(C)C)c(O)ccc3nc2-1` [TOPOTECAN], the IC50 in the data set with A549 [1] (Homo sapiens, A549, 72 h) was found to be 71 nM; in the data set on Bel-7402 (Homo sapiens, Bel-7402, 72 h), 470 nM; in the data set on HL-60 (Homo sapiens, HL-60, 72 h), 52 nM. Also, the Activity worked out at 40.04% in the data set on A549 [2], 24.95% in the data set with A549 [7] and 35.02% with A549 [8].
Consider `CC[C@@]1(O)C(=O)OCc2c1cc1n(c2=O)Cc2cc3cc(-c4ccc(O)cc4)ccc3nc2-1`, for which the IC50 was determined as 140 nM with A549 [1] (Homo sapiens, A549, 72 h); 1050 nM in the data set with Bel-7402 (Homo sapiens, Bel-7402, 72 h); 20 nM in the data set with HL-60 (Homo sapiens, HL-60, 72 h).
